These results are taken from ChEMBL document CHEMBL1145458, “Novel vanilloid receptor-1 antagonists: 1. Conformationally restricted analogues of trans-cinnamides” (J Med Chem, 2007).

Activity calls are given as the source filed them. No cut-off for these calls is given here.

Data set [1] addresses T1, Transient receptor potential cation channel subfamily V member 1 (Homo sapiens, UniProt Q8NER1). Put plainly: Agonist activity at TRPV1 expressed in CHO cells. Type of data set: functional, cell-based.
For data set [2], the target named is T2, Transient receptor potential cation channel subfamily V member 1 (Rattus norvegicus, UniProt O35433). Put plainly: Antagonist activity at rat TRPV1 expressed in CHO cells assessed as inhibition of acid-induced calcium influx. The class given is functional, cell-based. A digest of the protocol:
(§1)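 CHO cells stably transfected with human or rat TRPV1 were preincubated with compound for 2 min at room temperature. After washout, uptake was read by scintillation counting. IC50 values come from inhibition curves, averaging at least two experiments run in triplicate.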

Data set [3] addresses T2, Transient receptor potential cation channel subfamily V member 1. Put plainly: Antagonist activity at rat TRPV1 expressed in CHO cells assessed as inhibition of capsaicin-induced calcium influx. Type of data set: functional, cell-based. A digest of the protocol:
(§2)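 Human or rat TRPV1-CHO cells were preincubated with compound for 2 min at room temperature in HBSS with 0.1 mg/mL BSA and 1 mM HEPES pH 7.4. Cells were washed and radioactivity counted. IC50 is the mean of at least two experiments, triplicate per concentration, ±SEM.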

Data set [4] deals with T1, Transient receptor potential cation channel subfamily V member 1. Description: Antagonist activity at human TRPV1 expressed in CHO cells assessed as inhibition of acid-induced calcium influx. Type of data set: functional, cell-based. A digest of the protocol:
as §1

The target is the same in data set [5]. Put plainly: Antagonist activity at human TRPV1 expressed in CHO cells assessed as inhibition of capsaicin-induced calcium influx. The class given is functional, cell-based. In a few lines: as §2
Data set [6] can be described thus: AUC (0-infinity) in Sprague-Dawley rat at 2 mg/kg, iv. Type of data set: ADME, organism-based. More on the design: time infinity, dose 2 mg/kg, route intravenous. The settings on record: plasma. A digest of the protocol: (§3)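 Male Sprague-Dawley rats received a single intravenous dose of 2 mg/kg given as a solution in DMSO. Plasma AUC0-∞, clearance, Vss and t1/2 were derived. Values are means of n = 2 animals per study, or of four studies.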

Data set [7] in a line: Clearance in Sprague-Dawley rat at 2 mg/kg, iv. The class given is ADME, organism-based. More on the design: dose 2 mg/kg, route intravenous. The settings on record: in vivo. In a few lines: as §3
The nature of data set [8]: Volume of distribution at steady state in Sprague-Dawley rat at 2 mg/kg, iv. Type of data set: ADME, organism-based. The settings on record: in vivo, read-out: Vss. More on the design: dose 2 mg/kg, route intravenous. In a few lines: as §3
Data set [9] in a line: Half life in Sprague-Dawley rat at 2 mg/kg, iv. Type of data set: ADME, organism-based. More on the design: dose 2 mg/kg, route intravenous. The settings on record: in vivo. A digest of the protocol: as §3
Data set [10] in a line: Cmax in Sprague-Dawley rat at 5 mg/kg, po. The class given is ADME, organism-based. Also on record: dose 5 mg/kg, route oral. The settings on record: in vivo. In a few lines: (§4)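 Sprague-Dawley rats were dosed orally at 5 mg/kg as a suspension in 5% Tween 80 in Oraplus. Cmax, tmax, AUC0-∞ and oral bioavailability were determined. Values are means of n = 2 animals per study, or of five studies.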

Data set [11] is described as follows: Tmax in Sprague-Dawley rat at 5 mg/kg, po. Type of data set: ADME, organism-based. More on the design: dose 5 mg/kg, route oral. The settings on record: in vivo. In a few lines: as §4
The nature of data set [12]: AUC (0-infinity) in Sprague-Dawley rat at 5 mg/kg, po. Type of data set: ADME, organism-based. More on the design: time infinity, dose 5 mg/kg, route oral. The settings on record: plasma. A digest of the protocol: as §4
The nature of data set [13]: Bioavailability in Sprague-Dawley rat at 5 mg/kg, po. The settings on record: in vivo. Type of data set: ADME, organism-based. A digest of the protocol: as §4
A short description of data set [14]: AUC (0-infinity) in Sprague-Dawley rat at 3 mg/kg, iv. More on the design: time infinity, dose 3 mg/kg, route intravenous. The class given is ADME, organism-based. The settings on record: plasma.
For the next data set, the system named is Rattus norvegicus. Put plainly: Blockade of capsaicin-induced hypothermic response in Sprague-Dawley rat at 40 mg/kg, po. The class given is functional, organism-based. Also on record: dose 40 mg/kg. A digest of the protocol: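 Male Sprague-Dawley rats (175–250 g) had core temperature monitored by radiotelemetry, with a 30 min baseline. Compound or vehicle was given by oral gavage in OraPlus/5% Tween-80 (5 mL/kg), at 40 mg/kg p.o., n = 8 per group. After 90 min, capsaicin 10 mg/kg or vehicle was injected intraperitoneally.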

T2 sequence (O35433 whole entry): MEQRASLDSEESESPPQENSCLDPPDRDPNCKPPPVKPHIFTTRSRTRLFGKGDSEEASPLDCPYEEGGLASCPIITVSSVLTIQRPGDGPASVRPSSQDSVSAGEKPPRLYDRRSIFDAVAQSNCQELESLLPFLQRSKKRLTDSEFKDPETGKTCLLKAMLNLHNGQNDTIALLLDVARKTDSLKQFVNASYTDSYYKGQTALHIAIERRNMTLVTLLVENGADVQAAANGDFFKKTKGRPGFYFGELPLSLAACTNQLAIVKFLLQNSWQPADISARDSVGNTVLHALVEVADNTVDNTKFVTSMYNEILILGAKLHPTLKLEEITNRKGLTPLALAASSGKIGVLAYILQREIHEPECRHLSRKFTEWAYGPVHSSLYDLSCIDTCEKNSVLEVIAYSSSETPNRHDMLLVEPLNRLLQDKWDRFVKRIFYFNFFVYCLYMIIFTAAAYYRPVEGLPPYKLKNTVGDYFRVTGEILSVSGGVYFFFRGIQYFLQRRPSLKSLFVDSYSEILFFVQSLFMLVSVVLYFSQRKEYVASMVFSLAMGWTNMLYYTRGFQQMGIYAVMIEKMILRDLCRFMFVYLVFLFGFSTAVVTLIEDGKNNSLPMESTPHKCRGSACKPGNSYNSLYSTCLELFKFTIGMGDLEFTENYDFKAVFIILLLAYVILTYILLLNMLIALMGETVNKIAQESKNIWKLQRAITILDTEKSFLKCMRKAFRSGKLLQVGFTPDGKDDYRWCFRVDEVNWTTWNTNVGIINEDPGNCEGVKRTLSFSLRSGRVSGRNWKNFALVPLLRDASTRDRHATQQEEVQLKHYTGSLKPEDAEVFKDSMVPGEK
T1 sequence (Q8NER1 whole entry): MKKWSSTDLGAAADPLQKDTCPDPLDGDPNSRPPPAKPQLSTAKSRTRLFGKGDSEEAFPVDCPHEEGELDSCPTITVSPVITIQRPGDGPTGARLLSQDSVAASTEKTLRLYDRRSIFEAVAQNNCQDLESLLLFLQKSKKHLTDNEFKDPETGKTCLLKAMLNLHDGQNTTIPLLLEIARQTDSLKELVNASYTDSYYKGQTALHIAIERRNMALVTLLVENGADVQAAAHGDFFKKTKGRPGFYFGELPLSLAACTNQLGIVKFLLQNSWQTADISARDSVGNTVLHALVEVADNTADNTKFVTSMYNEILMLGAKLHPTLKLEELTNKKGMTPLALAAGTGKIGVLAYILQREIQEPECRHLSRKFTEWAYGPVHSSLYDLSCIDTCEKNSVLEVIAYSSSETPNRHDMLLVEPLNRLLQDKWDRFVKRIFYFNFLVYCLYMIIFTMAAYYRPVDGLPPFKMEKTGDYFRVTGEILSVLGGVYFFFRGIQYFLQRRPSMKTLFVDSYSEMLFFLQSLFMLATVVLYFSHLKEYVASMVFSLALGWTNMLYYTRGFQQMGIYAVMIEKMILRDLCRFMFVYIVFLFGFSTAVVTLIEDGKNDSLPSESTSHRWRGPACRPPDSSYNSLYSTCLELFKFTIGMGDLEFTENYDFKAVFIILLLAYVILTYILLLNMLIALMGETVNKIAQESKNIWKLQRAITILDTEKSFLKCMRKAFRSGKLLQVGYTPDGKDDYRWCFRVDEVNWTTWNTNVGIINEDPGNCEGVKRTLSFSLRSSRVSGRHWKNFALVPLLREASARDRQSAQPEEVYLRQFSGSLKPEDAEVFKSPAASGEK

The EC50 is the concentration at which the effect is half-maximal. Low readings indicate a more potent agent, high ones a less potent agent. Broadly, the IC50 is the concentration at which inhibition is half-maximal. With `CC(C)(C)c1ccc(-c2cc(Nc3ccc4c(c3)OCCO4)cnn2)cc1`, the EC50 in data set [1] is above 4000 nM. Further, the IC50 in data set [2] was above 4000 nM; in [3], 840 nM.
`CC(C)(C)c1ccc(-c2cccc(Nc3ccc4c(c3)OCCO4)c2)cc1` yielded an EC50 in data set [1] above 4000 nM. The IC50 in data set [2] and in data set [3] was above 4000 nM each time.
In turn, `CC(C)(C)c1ccc(-c2cncc(Nc3ccc4c(c3)OCCO4)n2)cc1` returned an EC50 in data set [1] above 4000 nM. Further, the IC50 in data set [2] and in data set [3] was above 4000 nM in each case.
For `CC(C)(C)c1ccc(-c2cc(Cc3ccc4c(c3)OCCO4)ncn2)cc1`, the concentration giving a half-maximal response (EC50) in [1] was above 4000 nM. Besides, the figures for the IC50 in [2] and in [3] were above 4000 nM and 914 nM, respectively.
With `CC(C)(C)c1ccc(-c2ncnc(Nc3ccc4c(c3)OCCO4)n2)cc1`, the EC50 in data set [1] was above 4000 nM. The results for the IC50 in data set [2] and in [3] were above 4000 nM and 760 nM, respectively.
The molecule `CC(C)(C)c1ccc(-c2cnnc(Nc3ccc4c(c3)OCCO4)c2)cc1` showed an EC50 in data set [1] above 4000 nM. For the same molecule, the figures for the IC50 in data set [2] and in data set [3] were above 4000 nM and 780 nM, respectively.
In data set [1], `CN(c1ccc2c(c1)OCCO2)c1cc(-c2ccc(C(C)(C)C)cc2)ncn1` came in with an EC50 above 4000 nM. For the same molecule, the IC50 was 2200 nM in data set [2] and above 4000 nM in data set [3].
As to `CC(C)(C)c1ccc(-c2nccc(Nc3ccc4c(c3)OCCO4)n2)cc1`, the EC50 in data set [1] is above 4000 nM. Moreover, the IC50 in [2] and in data set [3] was above 4000 nM in each case.
As usually defined, the AUC(0-inf) is total exposure, with the tail of the curve extrapolated. Read a low AUC(0-inf) as low exposure. Broadly, the clearance is the volume of plasma or blood freed of the substance per unit of time. A lower clearance goes with a low capacity for elimination. As a reminder, the half-life is the time in which the quantity being followed falls by half. High values mean slow decline, low ones rapid decline. Broadly, the Cmax is the highest concentration seen after dosing. The term Tmax denotes the time at which the peak concentration occurs. As usually defined, the bioavailability is the share of a dose that reaches the circulation, judged against a reference dose that is usually intravenous. High values mean good availability, low ones poor availability. As for `CC(C)(C)c1ccc(-c2cc(Nc3ccc4cccnc4c3)ncn2)cc1`, the EC50 in data set [1] was above 4000 nM. The IC50 in data set [4] worked out at 6.9 nM; in [5], 1.9 nM; in data set [2], 22 nM; in [3], 2 nM. Besides, the total exposure AUC(0-inf) in data set [6] was 340 ng·h/mL; in data set [12], 79 ng·h/mL. Further, the clearance in [7] is 48.3 mL/min/kg. Also, in data set [8], the Vd stood at 3.1 L/kg. In addition, the half-life in [9] is 1.6 h. In [10], this molecule came in with a Cmax of 34 ng/mL. The Tmax in data set [11] stood at 0.5 h. The same molecule registered a bioavailability in [13] of 5%.
Consider `FC(F)(F)c1ccc(-c2cc(Nc3ccc4cccnc4c3)ncn2)cc1`, for which the EC50 in [1] was above 4000 nM. For the same molecule, the figures for the IC50 in data set [4], in [5] and in data set [2] were 0.3 nM, 0.6 nM and 6.6 nM, respectively. Moreover, the values for the total exposure AUC(0-inf) in [6] and in [12] were 320 ng·h/mL and 94 ng·h/mL, respectively. The clearance in data set [7] is 51.7 mL/min/kg. The Vd in data set [8] was found to be 3 L/kg. Besides, the half-life in data set [9] is 1.7 h. In [10], this molecule gave a Cmax of 26 ng/mL. The Tmax in data set [11] was found to be 5 h. The molecule further yielded a bioavailability in data set [13] of 6%.
For `CC(C)(C)c1ccc(/C=C/C(=O)Nc2ccc3c(c2)OCCO3)cc1`, the concentration for a half-maximal effect (EC50) in [1] is above 4000 nM. The AUC(0-inf) in data set [14] was found to be 680 ng·h/mL.
As to `CC(C)(C)c1ccc(-c2cc(Nc3ccc4c(c3)OCCO4)ncn2)cc1`, in [1], the EC50 was above 4000 nM. For the same molecule, the IC50 in data set [4] came to 270 nM; in [5], 51 nM; in data set [2], 680 nM; in [3] it was 120 nM.
In data set [1], `CC(C)(C)c1ccc(-c2cc(Sc3ccc4c(c3)OCCO4)ncn2)cc1` gave an EC50 above 4000 nM. The IC50 in data set [2] and in [3] was above 4000 nM throughout.
Turning to `CC(C)(C)c1ccc(/C=C2\CCCN(c3ccc4c(c3)OCCO4)C2=O)cc1`, the EC50 in data set [1] is above 4000 nM. Moreover, the IC50 in data set [2] and in data set [3] was above 4000 nM each time.
Regarding `FC(F)(F)c1ccc(-c2cc(Oc3ccc4cccnc4c3)ncn2)cc1`, the concentration for a half-maximal effect (EC50) in data set [1] was above 4000 nM. Further, the values for the IC50 in data set [4] and in data set [5] were 4.2 nM and 3.7 nM, respectively. In addition, the AUC(0-inf) in data set [6] came out at 1590 ng·h/mL; in data set [12], 2040 ng·h/mL. The Vd in [8] amounted to 3 L/kg. The molecule also gave a half-life in [9] of 2.8 h. In data set [10], this molecule had a Cmax of 300 ng/mL. Moreover, in [11], the Tmax stood at 1.2 h. The same molecule gave a bioavailability in [13] of 31%. Further, the outcome in the data set on Rattus norvegicus was Active.
`CC(C)(C)c1ccc(-c2cc(Oc3ccc4c(c3)OCCO4)ncn2)cc1` had an EC50 in [1] above 4000 nM. For the same molecule, in data set [2], the IC50 is 670 nM.
`FC(F)(F)c1ccc(-c2cc(Nc3ccc4c(c3)OCCO4)ncn2)cc1` yielded an EC50 in data set [1] above 4000 nM. Moreover, the concentration for half-maximal inhibition (IC50) in data set [4] was 250 nM; in data set [5] it was 120 nM; in data set [2] it was 1200 nM; in data set [3], 430 nM.
Take `CC(C)(C)c1ccc(-c2ccnc(Nc3ccc4c(c3)OCCO4)c2)cc1`: in data set [1], the EC50 is above 4000 nM. Further, the half-inhibitory concentration (IC50) amounted to 1300 nM in data set [2] and 230 nM in [3].
`CC(C)(C)c1ccc(-c2ccnc(Nc3ccc4c(c3)OCCO4)n2)cc1` displayed a 50% effective concentration (EC50) in data set [1] above 4000 nM. Further, the IC50 in [2] and in data set [3] was above 4000 nM each time.
`CC(C)(C)c1ccc(-c2cccc(Nc3ccc4c(c3)OCCO4)n2)cc1` gave an EC50 in data set [1] above 4000 nM. Also, the IC50 in data set [2] and in [3] was above 4000 nM each time.
`CC(C)(C)c1ccc(-c2cc(Nc3ccc4c(c3)OCCO4)ccn2)cc1` registered an EC50 in data set [1] above 4000 nM. The IC50 in data set [2] and in data set [3] was above 4000 nM in each case.
`CC(C)(C)c1ccc(-c2cncc(Nc3ccc4c(c3)OCCO4)c2)cc1` yielded an EC50 in data set [1] above 4000 nM. Further, the values for the IC50 in data set [2] and in data set [3] were above 4000 nM and 1210 nM, respectively.
In [1], `CC(C)(C)c1ccc(Cc2cccn(-c3ccc4c(c3)OCCO4)c2=O)cc1` came in with an EC50 above 4000 nM. Moreover, the 50% inhibitory concentration (IC50) in data set [2] and in data set [3] was above 4000 nM throughout.
